In ChEMBL document CHEMBL1141798, “Antitubercular constituents from the stem wood of Cinnamomum kotoense” (2005) one finds MIC data, which are given here for 14 molecules.

Values after ≈ are worked out from the molar mass of the structure shown.

The experiment deals with Mycobacterium tuberculosis. The experiment is described as follows: Antitubercular activity against Mycobacterium tuberculosis 90-221387. Type of experiment: functional. A digest of the protocol:
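Agar proportion method on Middlebrook 7H10 with OADC; compounds serially diluted into molten agar (50-56 °C) to final 100 to 0.8 µg/mL. Inoculum from colonies in 7H9 broth, adjusted to McFarland no. 1, diluted 10-2; 33 µL spotted per quadrant. Incubated 35 °C, 10% CO2, 2 weeks; MIC = lowest concentration completely inhibiting growth.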
`CC(=O)c1ccc(C)o1`: the MIC was found to be 323 µM (≈ 40 µg/mL).
`COc1cc(OC)c2c(c1)O[C@H](c1ccc(O)c(OC)c1)[C@H](O)C2` yielded an MIC of 151 µM (≈ 50.1 µg/mL).
Molecule `COc1cc([C@H]2OC[C@H]3[C@@H]2CO[C@@H]3c2cc(OC)c(O)c(OC)c2)cc(OC)c1O` (racemic) [SYRINGARESINOL] had an MIC of 239 µM (≈ 100 µg/mL).
As to `O=Cc1ccc(O)cc1` [4-HYDROXYBENZALDEHYDE], the lowest concentration to inhibit growth (MIC) was 369 µM (≈ 45 µg/mL).
In turn, `O=C(O)c1ccccc1` [BENZOIC ACID] had an MIC of 328 µM (≈ 40 µg/mL).
`CCCCCCCCCCCC(=O)O` [DODECANOATE] returned an MIC of 62.5 µM (≈ 12.5 µg/mL).
`C=C1OC(=O)/C(=C/CCCCCCCCCCCCC)[C@@H]1O` [ISOOBTUSILACTONE A] displayed an MIC of 22.5 µM (≈ 6.93 µg/mL).
Consider `CCCCCCCCCCCCCCCCCCCCCCCCCCCC(O)O` [KOTODIOL], for which the lowest concentration to inhibit growth (MIC) was 117 µM (≈ 50.1 µg/mL).
For `CCCCCCCCCCCCC/C=C1/C(=O)O[C@@]2(C)O[C@H](CCCCCCCCCCCCC)O[C@@H]12` [KOTOLACTONE A] the value was 40.1 µM (≈ 20.9 µg/mL); for `C#CCCCCCCCCC/C=C1/C(=O)O[C@@H](C)[C@H]1O` [LINCOMOLIDE B], 10.2 µM (≈ 2.83 µg/mL); for `O=C(O)c1ccc(O)c(O)c1` [PROTOCATECHUIC ACID], 649 µM (≈ 100 µg/mL).
On to `CO[C@H]1/C=C/O[C@@]2(C)Oc3c(C)c(O)c4c(O)c(c(/C=N/N5CCN(C)CC5)c(O)c4c3C2=O)NC(=O)/C(C)=C\C=C\[C@H](C)[C@H](O)[C@@H](C)[C@@H](O)[C@@H](C)[C@H](OC(C)=O)[C@@H]1C` [RIFAMPIN], for which the lowest concentration to inhibit growth (MIC) was 0.24 µM (≈ 0.198 µg/mL).
Molecule `COc1cc(C=O)cc(OC)c1O` [SYRINGALDEHYDE] registered an MIC of 137 µM (≈ 25 µg/mL).
For `COc1cc(C=O)ccc1O` [VANILLIN] the value was 82.2 µM (≈ 12.5 µg/mL).

What is called MIC is the lowest concentration found to suppress growth. High values mean a need for much substance, low ones inhibition by little substance.
